Experimental data: ChEMBL document CHEMBL4732076, “Design, synthesis and bioevaluation of inhibitors targeting HSP90-CDC37 protein-protein interaction based on a hydrophobic core” (Eur J Med Chem, 2021)
pIC50: −log10 of the molar value. Active and inactive are the calls of the source. No cut-off for these calls is given here.

Columns and labels:
Heat shock protein HSP90 [1] = target: T1, Heat shock protein HSP90 (Homo sapiens, UniProt P07900+P08238); assay: Binding affinity to recombinant human N-terminal truncated HSP90 (9 to 236 residues) expressed in Escherichia coli BL21 (DE3) assessed as off rate constant by biolayer interferometry assay
HCT-116 [2] = assay: Antiproliferative activity against human HCT-116 cells assessed as reduction in cell viability incubated for 72 hrs by MTT assay; type: functional, cell-based; conditions: for pIC50: Homo sapiens, HCT-116, 72 h, read-out: IC50
Method in brief: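 HCT116 cells in RPMI 1640 with 10% FBS, 37 °C, 5% CO2. Seeded at 3000–5000 cells/well and left 24 h, then exposed to serial compound dilutions for 72 h. Proliferation read by MTT kit using the standard protocol.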

Heat shock protein HSP90 [3] = target: T1, Heat shock protein HSP90; assay: Binding affinity to recombinant human N-terminal truncated HSP90 (9 to 236 residues) expressed in Escherichia coli BL21 (DE3) assessed as on rate constant by biolayer interferometry assay
HCT-116 [4] = assay: Antitumor activity against human HCT-116 cells xenografted in BALB/c mouse assessed as reduction in tumor volume at 20 mg/kg, po administered for 37 days and measured on day 37; type: functional, organism-based; conditions: time 37.0 day
Method in brief: (§1)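 HCT116 cells (1×10^7) mixed 3:1 with Matrigel and injected into the flank of 6-week-old BALB/c nude mice, randomized into groups. Dosing started at mean tumor volume 125 mm³: daily oral doses of 10 or 20 mg/kg in 0.9% saline with 5% DMSO, for 37 days. Tumor volume measured daily by calipers as length×width²/2; body weight recorded every 1–4 days. n = 6, mean ± SD.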

[5] = Toxicity in BALB/c mouse xenografted with human HCT-116 cells assessed as effect on body weight at 20 mg/kg, po administered and observed for 37 days; type: organism-based; conditions: in vivo, 888 h, time 37 day; method in brief: as §1
Mus musculus [6] = assay: In vivo inhibition of HSP90/[…] interaction in BALB/c mouse xenografted with human HCT-116 cells assessed as reduction in CDK4 level at 20 mg/kg, po administered for 37 days and measured on day 37 by […] immunohistochemistry analysis; type: functional, organism-based; conditions: time 37.0 day
Heat shock protein HSP90 [7] = target: T1, Heat shock protein HSP90; assay: Binding affinity to recombinant human N-terminal truncated HSP90 (9 to 236 residues) expressed in Escherichia coli BL21 (DE3) assessed as dissociation rate constant by biolayer interferometry assay
Heat shock protein HSP90 [8] = target: T1, Heat shock protein HSP90; assay: Inhibition of HSP90 (unknown origin) at 100 uM measured after 1.5 hrs in presence of ATP by spectrophotometry relative to control; type: protein assay
HCT-116 [9] = assay: Inhibition of HSP90/CDC37 interaction in human HCT-116 cells assessed as downregulation of CDK6 incubated for 12 hrs by Western blot analysis; type: cell-based; conditions: dose 1-10 µM
Method in brief: (§2)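 HCT116 cells treated with 0, 1, 5 and 10 μM compound for 12 h. Whole-cell levels of HSP90, HSP70, CDC37, CDK4, CDK6, cyclin D1, p21 and p27 measured by Western blot, with β-actin as loading control. Three independent experiments.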

HCT-116 [10] = assay: Inhibition of HSP90/CDC37 interaction in human HCT-116 cells assessed as downregulation of HSP70 at 1 to 10 uM incubated for 12 hrs by Western blot analysis; conditions: dose 1-10 µM
HCT-116 [11] = assay: Antitumor activity against human HCT-116 cells xenografted in BALB/c mouse assessed as reduction in tumor at 10 to 20 mg/kg, po administered for 37 days and measured on day 37 by H and E staining based immunohistochemistry analysis; type: functional, organism-based; conditions: dose 10-20 mg/kg, time 37.0 day
HCT-116 [12] = assay: Inhibition of HSP90/CDC37 interaction in human HCT-116 cells assessed as reduction in CDK4 expression at 1 to 10 uM incubated for 12 hrs by immunoprecipitation based Western blot analysis; type: cell-based; conditions: dose 1-10 µM
Method in brief: (§3)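 HCT116 cells at ~90% confluence given compound (0, 1, 5, 10 μM) or DMSO for 12 h. Lysed 1 h on ice in RIPA buffer (50 mM Tris, 150 mM NaCl, 1% NP-40, protease inhibitors, pH 7.4), then spun 15 min at 4 °C. HSP90 immunoprecipitated with protein A/G magnetic beads over 3 h. Beads washed five times; blots probed for HSP90, CDC37 and CDK4.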

Heat shock protein HSP90 [13] = target: T1, Heat shock protein HSP90; assay: Binding affinity to HSP90 in human HCT-116 cells assessed as increase in thermal stability at 5 uM incubated for 12 hrs at 35 to 65 degC by […]; type: cell-based
Method in brief: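 HCT116 cells at ~90% confluence treated with 5 μM compound or DMSO for 12 h, then washed and resuspended in PBS. Aliquots heated 3 min across 35–65 °C, freeze-thawed three times in liquid nitrogen and centrifuged. Soluble HSP90 and CDC37 detected by Western blot. Three independent experiments.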

HCT-116 [14] = assay: Induction of cell cycle arrest in human HCT-116 cells assessed as increase in accumulation at G0/G1 phase at 1 to 10 uM incubated for 24 hrs by propidium iodide staining based flow cytometric analysis; type: functional; conditions: dose 1-10 µM
Method in brief: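 HCT116 cells exposed to 0, 1, 5 and 10 μM compound for 24 h. Fixed in 75% ethanol overnight at 4 °C, treated with RNase I (50 μg/mL) in PBS for 30 min at 37 °C, then stained with propidium iodide (50 μg/mL) for 15 min. Cell-cycle phases measured by flow cytometry.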

HCT-116 [15] = assay: Inhibition of HSP90/CDC37 interaction in human HCT-116 cells for 12 hrs by immunoprecipitation based Western blot analysis; type: cell-based; conditions: dose 1-10 µM; method in brief: as §3
HCT-116 [16] = assay: Inhibition of HSP90/CDC37 interaction in human HCT-116 cells assessed as downregulation of Cyclin D1 at 1 to 10 uM incubated for 12 hrs by Western blot analysis; conditions: dose 1-10 µM
HCT-116 [17] = assay: Antitumor activity against human HCT-116 cells xenografted in BALB/c mouse assessed as reduction in tumor volume administered orally for 37 days and measured on day 37; type: functional; conditions: dose 10-20 mg/kg, time 37.0 day; method in brief: as §1
Mus musculus [18] = assay: In vivo inhibition of HSP90/[…] interaction in BALB/c mouse xenografted with human HCT-116 cells assessed as reduction in CDK4 level administered orally for 37 days and measured on day 37 by […] immunohistochemistry analysis; type: functional, organism-based; conditions: dose 10-20 mg/kg, time 37.0 day
HCT-116 [19] = assay: Inhibition of HSP90/CDC37 interaction in human HCT-116 cells assessed as upregulation of p21/p27 at 1 to 10 uM incubated for 12 hrs by Western blot analysis; conditions: dose 1-10 µM
[20] = Toxicity in BALB/c mouse xenografted with human HCT-116 cells assessed as effect on body weight at 10 to 20 mg/kg, po administered and observed for 37 days; type: organism-based; conditions: in vivo, 888 h, dose 10-20 mg/kg, time 37 day; method in brief: as §1
HCT-116 [21] = assay: Inhibition of HSP90/CDC37 interaction in human HCT-116 cells assessed as downregulation of CDK4 incubated for 12 hrs by Western blot analysis; type: cell-based; conditions: dose 1-10 µM; method in brief: as §2

| Structure (SMILES) | K (Heat shock protein HSP90 [1]) | pIC50 (HCT-116 [2]) | K (Heat shock protein HSP90 [3]) | Kd (Heat shock protein HSP90 [7]) | further results |
| --- | --- | --- | --- | --- | --- |
| N#Cc1ccc(S(=O)(=O)Nc2ccc(Nc3ccnc(N4CCNCC4)n3)cc2)cc1 | inactive | < 4.70 | inactive | – | – |
| Cc1ccc(S(=O)(=O)Nc2ccc(Nc3ccnc(N4CCNCC4)n3)cc2)cc1 | inactive | < 4.70 | inactive | – | – |
| Cc1cc(C)c(S(=O)(=O)N(CC(=O)O)c2ccc(Nc3ccnc(N4CCNCC4)n3)cc2)c(C)c1 | – | – | – | – | Activity (HCT-116 [4]): Active; Activity [5]: Non-Toxic; inhibition (Mus musculus [6]): Active |
| O=S(=O)(Nc1ccc(Nc2ccnc(N3CCNCC3)n2)cc1)c1ccc(F)cc1 | inactive | < 4.70 | inactive | – | – |
| COc1cc(S(=O)(=O)Nc2ccc(Nc3ccnc(N4CCNCC4)n3)cc2)c(C)cc1C.Cl | – | < 4.30 | – | >= 20 uM | inhibition (Heat shock protein HSP90 [8]): 56% |
| Cl.Cn1cnc(S(=O)(=O)Nc2ccc(Nc3ccnc(N4CCNCC4)n3)cc2)c1 | inactive | – | inactive | – | IC50 (HCT-116 [2]; hct-116): Not Active |
| CCCCCc1ccc(S(=O)(=O)Nc2ccc(Nc3ccnc(N4CCNCC4)n3)cc2)cc1.Cl | – | 4.78 | – | > 100 µM | – |
| Cc1c(C)c(S(=O)(=O)Nc2ccc(Nc3ccnc(N4CCNCC4)n3)cc2)c(C)c2c1OC(C)(C)C2.Cl | 0.112 s⁻¹ | 5.20 | 2.03 10^4/Ms | 5.52 µM | inhibition (HCT-116 [9]): Dose-dependent effect; inhibition (HCT-116 [10]): inactive; Activity (HCT-116 [11]): Active; inhibition (HCT-116 [12]): Active; Activity (Heat shock protein HSP90 [13]): Active; Activity (HCT-116 [14]): Active; inhibition (HCT-116 [15]): Dose-dependent effect; inhibition (HCT-116 [16]): Active; Activity (HCT-116 [17]): Dose-dependent effect; inhibition (Mus musculus [18]): Dose-dependent effect; inhibition (HCT-116 [19]): Active; Activity [20]: Non-Toxic; inhibition (HCT-116 [21]): Dose-dependent effect |
| Cl.O=S(=O)(Nc1ccc(Nc2ccnc(N3CCNCC3)n2)cc1)c1ccc2c(c1)CCO2 | 0.0321 s⁻¹ | 5.24 | 3.02 10^3(1/Ms) | 10.6 µM | – |
| Cl.O=S(=O)(Nc1ccc(Nc2ccnc(N3CCNCC3)n2)cc1)c1ccc(-c2ccccc2)cc1 | 0.112 s⁻¹ | 4.86 | 6.1 10^3(1/Ms) | 18.4 µM | – |
| CCCCc1ccc(S(=O)(=O)Nc2ccc(Nc3ccnc(N4CCNCC4)n3)cc2)cc1.Cl | 0.121 s⁻¹ | 5.12 | 1.04 10^4/Ms | 11.6 µM | – |
| O=S(=O)(Nc1ccc(Nc2ccnc(N3CCNCC3)n2)cc1)c1ccc(OC(F)(F)F)cc1 | inactive | < 4.70 | inactive | – | – |
| O=S(=O)(Nc1ccc(Nc2ccnc(N3CCNCC3)n2)cc1)c1ccc(Cl)cc1 | inactive | 4.95 | inactive | – | – |
| O=S(=O)(Nc1ccc(Nc2ccnc(N3CCNCC3)n2)cc1)c1ccc(OCc2ccccc2)cc1 | inactive | 5.15 | inactive | – | – |
| CCCc1ccc(S(=O)(=O)Nc2ccc(Nc3ccnc(N4CCNCC4)n3)cc2)cc1.Cl | 0.0366 s⁻¹ | 4.71 | 3.17 10^3(1/Ms) | 11.5 µM | – |
| O=S(=O)(Nc1ccc(Nc2ccnc(N3CCNCC3)n2)cc1)c1cccs1 | inactive | < 4.70 | inactive | – | – |
| CCc1ccc(S(=O)(=O)Nc2ccc(Nc3ccnc(N4CCNCC4)n3)cc2)cc1 | inactive | < 4.70 | inactive | – | – |
| Cl.O=S(=O)(Nc1ccc(Nc2ccnc(N3CCNCC3)n2)cc1)c1ccc2c(c1)CCC2 | 0.337 s⁻¹ | 4.87 | 3.54 10^4/Ms | 9.52 µM | – |
| CC(C)c1ccc(S(=O)(=O)Nc2ccc(Nc3ccnc(N4CCNCC4)n3)cc2)cc1.Cl | – | < 4.70 | – | > 100 µM | – |
| CCOC(=O)c1ccc(S(=O)(=O)Nc2ccc(Nc3ccnc(N4CCNCC4)n3)cc2)cc1.Cl | 0.182 s⁻¹ | 4.79 | 3.55 10^4/Ms | 5.13 µM | – |
| CC(C)c1cc(C(C)C)c(S(=O)(=O)Nc2ccc(Nc3ccnc(N4CCNCC4)n3)cc2)c(C(C)C)c1 | inactive | < 4.70 | inactive | – | – |
| O=S(=O)(Nc1ccc(Nc2ccnc(N3CCNCC3)n2)cc1)c1ccc(Br)cc1 | inactive | 5.87 | inactive | – | – |
| O=S(=O)(Nc1ccc(Nc2ccnc(N3CCNCC3)n2)cc1)c1ccc(Oc2ccccc2)cc1 | inactive | < 4.70 | inactive | – | – |
